SIAE primary – human SIAE inhibitors, primary screen, biochemical, fluorescence polarization, FP-Rh probe, 1536-well HTS. SIAE FP-Rh probe binding. inhibition, % at 9.66 µM. 370,000 tested, 0.69% active. AID 1053197, 2014;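 active = inhibition above a cutoff: mean of compounds within the control limits plus 3 SD of those, cut at about 17% in these data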;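 note: 0% = plate median of compound wells and 100% = probe without SIAE protein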
Target sequence (Q9HAT2 whole entry, looked up): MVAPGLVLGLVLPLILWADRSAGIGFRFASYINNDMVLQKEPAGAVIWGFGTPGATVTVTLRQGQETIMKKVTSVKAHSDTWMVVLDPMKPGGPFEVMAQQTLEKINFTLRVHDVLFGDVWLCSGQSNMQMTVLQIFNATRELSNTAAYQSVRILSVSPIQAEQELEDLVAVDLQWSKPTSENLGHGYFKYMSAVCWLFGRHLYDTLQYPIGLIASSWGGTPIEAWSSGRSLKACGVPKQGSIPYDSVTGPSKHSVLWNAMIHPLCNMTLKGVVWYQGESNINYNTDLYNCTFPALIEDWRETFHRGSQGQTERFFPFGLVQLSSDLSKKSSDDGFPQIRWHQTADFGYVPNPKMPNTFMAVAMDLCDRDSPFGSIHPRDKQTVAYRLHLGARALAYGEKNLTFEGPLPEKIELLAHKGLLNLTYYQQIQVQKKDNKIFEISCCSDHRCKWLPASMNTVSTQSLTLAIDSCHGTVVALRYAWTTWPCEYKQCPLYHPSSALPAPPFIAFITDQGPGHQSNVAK
mABHD4 FP – ABHD4 inhibitors, primary screen, biochemical, fluorescence polarization, mouse. purified mABHD4, FP-Rh probe fluorescence polarization. inhibition, % at 8.92 µM. 370,000 tested, 0.54% active. (Lyso)-N-acylphosphatidylethanolamine lipase (Mus musculus), Q8VD66;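 active = inhibition exceeding the mean over every tested compound plus 3 SD, cut at about 30% in these data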;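 note: 0% = plate median of compound wells and 100% = S159A mutant with DMSO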
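Test system: mABHD4 protein; Read-out basis: % inhibition; Incubation: 45 min + 60 min at 25 °C; Repeats: single replicate; Technique: fluorescence polarization with parallel and perpendicular emission, 525/598 nm; Compound: 8.92 µM, single dose; Benchmarks: full inhibition S159A mutant plus DMSO, zero as sample-well median.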
pPAFAH inh – pPAFAH enzyme inhibitors, primary screen, biochemical, fluorescence polarization, human | Platelet-activating factor acetylhydrolase (Homo sapiens), Q13093 | recombinant pPAFAH, FP-rhodamine probe fluorescence polarization | inhibition, % at 3.39 µM | 330,000 tested, 1.5% active;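 active = inhibition above the mean inhibition across the screen plus 3 SD, cut at about 25% in these data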;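 note: inhibitors block binding of the rhodamine activity-based probe so polarization drops; 0% = enzyme with DMSO and 100% = wells lacking pPAFAH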
TCR-CD3 inh – inhibitors of human TCR-CD3 interaction, primary screen, biochemical, fluorescence, TAMRA-labeled TCR probe; inhibition, % at 9.4 µM; T-cell receptor (TCR); 360,000 tested, 0.37% active; in the data active = inhibition above about 19%;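 note: recombinant mutant TCR 2C K166C tagged with TAMRA read by polarization; 0% = receptor in buffer alone and 100% = receptor with positive control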
HTRA1 inhibitor – HTRA1 serine protease inhibitors, primary screen, biochemical, fluorescence polarization, HTS; recombinant HTRA1, FP-rhodamine activity-based probe; inhibition, % at 5.96 µM; Q92743; 340,000 tested, 0.5% active; in the data active = inhibition above about 36%;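 note: 0% = enzyme with DMSO and 100% = wells lacking enzyme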
pPAFAH FP conf – pPAFAH (PLA2G7) enzyme inhibitors, confirmation, biochemical, fluorescence polarization, human; shares compounds with pPAFAH inh; recombinant pPAFAH, FP-Rh probe fluorescence polarization; inhibition, % at 3.39 µM; 2,300 tested, 72% active;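 active = mean inhibition of the triplicate above the hit cutoff set for the earlier primary screen, cut at about 25% in these data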;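 note: 0% = enzyme with DMSO and 100% = wells lacking pPAFAH enzyme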
Numbers without * were called inactive. Sampled rows, rich in hits. Any-hit rate of the full collection: about 2.3%.

Cc1oc2c(c1C(=O)c1ccccc1)C(=O)C(=O)c1ccccc1-2 was read as SIAE primary 3.4, mABHD4 FP 21.6, pPAFAH inh 35.6*, TCR-CD3 inh -5.8, HTRA1 inhibitor 11.1 and pPAFAH FP conf 25.1*.
Cn1cccc1/C=N/N1CCN(Cc2cccc3ccccc23)CC1 was read as SIAE primary -0.4, mABHD4 FP -2.6, pPAFAH inh 46.0*, TCR-CD3 inh 2.9, HTRA1 inhibitor 9.1 and pPAFAH FP conf 2.6.
`Nc1nc2c(ncn2[C@@H]2O[C@H](CNCc3ccccc3)[C@@H](O)[C@H]2O)c(=O)[nH]1` gave SIAE primary 3.1, mABHD4 FP 3.5 and TCR-CD3 inh -1.9.
For N#CC(C#N)=C1C=C2C=C(N3CCCCC3)CCC2CC1 (stereo not drawn) the results were pPAFAH inh 12.8.
`O=C(N[C@@H]1CCCc2c1cnn2-c1ccc(F)cc1F)c1ccccn1` gave SIAE primary 4.3 and mABHD4 FP -2.4.
Screening COc1ccc(-c2nnc(SCC(=O)Nc3cccc4ccccc34)n2Cc2ccco2)cc1 returned SIAE primary 2.6 and mABHD4 FP -6.5.
Screening Cc1cc(Br)c(S(=O)(=O)NCc2cccnc2)cc1C returned SIAE primary -1.9, mABHD4 FP -1.5, pPAFAH inh 49.0*, TCR-CD3 inh -1.8, HTRA1 inhibitor -2.7 and pPAFAH FP conf 5.3.
Screening O=C(O)CN1C(=O)/C(=C\c2cc(Br)ccc2OCc2ccccc2Cl)SC1=S returned SIAE primary -21.9, mABHD4 FP -16.8, pPAFAH inh 45.1*, TCR-CD3 inh 13.4, HTRA1 inhibitor -111.6 and pPAFAH FP conf 74.6*.
For COC(=O)C1=CC[C@@H](NC(=O)OC(C)(C)C)[C@H](O)[C@H]1O[Si](C)(C)C(C)(C)C the results were SIAE primary 7.0 and mABHD4 FP -5.9.
O=C1/C(=C/c2ccco2)Oc2c1ccc(O)c2CN1CCCCC1 was read as SIAE primary 3.7, mABHD4 FP 20.5, pPAFAH inh 36.6*, TCR-CD3 inh -0.7, HTRA1 inhibitor 6.4 and pPAFAH FP conf 7.7.
`Cc1cccc(C)c1NC(=O)CSc1nnc(-c2ccco2)c(-c2ccco2)n1` gave pPAFAH inh 58.5*, HTRA1 inhibitor 50.1* and pPAFAH FP conf 22.9.
Screening CN1CCN(Cc2cc(=O)oc3cc4c(cc23)CCC4)CC1 returned SIAE primary -2.4, mABHD4 FP 12.4, pPAFAH inh 36.6*, TCR-CD3 inh 0.0, HTRA1 inhibitor 3.9 and pPAFAH FP conf 8.7.
Cc1cc(NC2=CC(=O)C(=O)c3ccccc32)no1 was read as SIAE primary 7.6, mABHD4 FP 22.1, TCR-CD3 inh 0.3 and HTRA1 inhibitor 11.2.
Screening COc1ccc(NC(=O)n2ncc3c(C)cccc32)cc1 returned SIAE primary -0.5, mABHD4 FP 4.6, pPAFAH inh 0.8, TCR-CD3 inh -5.7 and HTRA1 inhibitor -12.7.
Screening CCCC1CCC2(CCCN2CCOC(=S)Nc2ccccc2OC)CC1 (stereo not drawn) returned SIAE primary 2.1 and mABHD4 FP -7.2.
`O=S(=O)(Nc1ccc(Cl)cc1)c1ccc(N2CCOCC2)c(NC(=S)NCCN2CCOCC2)c1` gave SIAE primary 2.3, mABHD4 FP -0.5, pPAFAH inh 58.0*, TCR-CD3 inh 8.1, HTRA1 inhibitor -2.7 and pPAFAH FP conf 58.8*.
Screening COc1ccc(C(C(=O)Nc2ccc(F)cc2)N2CCN(c3cccc(C(F)(F)F)n3)CC2)cc1 (stereo not drawn) returned SIAE primary -20.8, mABHD4 FP -22.6 and TCR-CD3 inh 3.0.
Cc1nn(-c2ccccc2)c(/N=C/c2ccccc2O)c1-c1ccccc1 was read as SIAE primary 10.4, mABHD4 FP -7.7, pPAFAH inh 34.5*, TCR-CD3 inh 2.7, HTRA1 inhibitor -6.6 and pPAFAH FP conf 10.4.
For COc1cccc(-c2nnc(SCC(=O)Nc3ccc(Oc4ccccc4)cc3)n2Cc2ccco2)c1 the results were SIAE primary -12.3 and mABHD4 FP -41.4.
`CCOC(=O)c1c(C)n(-c2ccc(C)cc2)c2ccc(OCC(O)CNCC3CCCO3)cc12` (stereo not drawn) gave pPAFAH inh 71.4*, HTRA1 inhibitor -50.2 and pPAFAH FP conf 69.5*.
For O=C(CCO)c1ccc(O)cc1 the results were SIAE primary 4.8, mABHD4 FP 7.6, pPAFAH inh 36.9*, TCR-CD3 inh 26.8*, HTRA1 inhibitor 11.2 and pPAFAH FP conf 17.2.
For S=C(Nc1ccccc1)OCCN1CCCC12CCC(c1ccccc1)CC2 (stereo not drawn) the results were SIAE primary -6.2 and mABHD4 FP 1.9.
Screening Cc1nn(-c2ccccc2)c2sc(C(=O)NC3CCCc4ccccc43)cc12 (stereo not drawn) returned SIAE primary -3.8 and mABHD4 FP -12.2.
For CCOC(=O)c1cc(-c2ccc(/C=C3/C(=O)NC(=O)C(C#N)=C3C)o2)ccc1Cl the results were SIAE primary 8.2, mABHD4 FP 3.8, pPAFAH inh 45.7*, TCR-CD3 inh 4.7, HTRA1 inhibitor 8.2 and pPAFAH FP conf 47.5*.
`CC(=N)c1c(O)c2ccccc2oc1=O` gave SIAE primary 3.3, mABHD4 FP 5.9, pPAFAH inh 63.1*, TCR-CD3 inh -3.5, HTRA1 inhibitor 5.2 and pPAFAH FP conf 1.3.
Screening COC(=O)[C@]12C[C@H](CC(=O)NCCc3ccccc3OC)C(=O)N(Cc3cccc4ccccc34)C1=C[C@H](C(C)C)O[C@@H]2C1CC1 returned SIAE primary -7.5 and mABHD4 FP -16.0.
`Cc1cc(NC(=O)Cc2cccs2)no1` gave SIAE primary 0.7, mABHD4 FP 3.8, pPAFAH inh 54.1*, TCR-CD3 inh 2.8, HTRA1 inhibitor 1.4 and pPAFAH FP conf 12.0.
Screening CCC(C)(C)C(=O)N1CCc2cc(S(=O)(=O)N(C)Cc3ccco3)ccc21 returned SIAE primary -2.3 and mABHD4 FP -3.9.
